Laboratory results as given in PubChem BioAssay AID651572 (The Scripps Research Institute Molecular Screening Center, 2012).
The whole screen tested about 360,000 compounds, of which about 950 (0.26%) were called active. This is one part of a sample in which actives are shown more often than they occur. A number with no mark means an inactive call.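 How the source made its calls: active means inhibition above a per-plate limit, mean inhibition of low control wells plus 3 SD (cut at about 25% in these data); inactive means the rest.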

These compounds were tested against ADP-ribosylation factor GTPase-activating protein 1 (Rattus norvegicus) (UniProt Q62848) (assay: blockers of ARFGAP1-stimulated ARF1 GTP hydrolysis – biochemical, fluorescence polarization, GDP tracer, primary screen (AID 651572;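 further: 0% = DMSO wells with enzyme and 100% = wells lacking Arfgap1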)). Conditions: GDP FP detection, at 16.5 µM, hits give high values.
Chain of ADP-ribosylation factor GTPase-activating protein 1 (Rattus norvegicus) (Q62848 1-136 limits assumed): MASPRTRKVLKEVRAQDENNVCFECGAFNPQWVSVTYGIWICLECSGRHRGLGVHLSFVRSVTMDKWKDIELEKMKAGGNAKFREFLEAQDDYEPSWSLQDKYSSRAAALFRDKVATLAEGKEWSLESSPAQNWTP
Summary of the method: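 Material – truncated rat Arfgap1 GAP domain · Buffer or medium – HEPES-based buffer, pH 7.5 · Reagent – human ARF1(Δ1-17)-GTP substrate · Dosing – 16.5 µM single point, 1.26% DMSO · Schedule – GTP hydrolysis reaction 2 h at 25 °C · Technique – GDP detection by fluorescence polarization · Benchmarks – No-Arfgap1 wells (100%) versus DMSO full-reaction wells (0%) · Repeats – single replicate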
In the case of `COc1ccc(CC(N)c2csc(NC(=O)Nc3ccc(C(C)C)cc3)n2)cc1` (configuration not stated), the inhibition is reported as 16%. With `O=C(O)CCn1cc(/C=C/C(=O)c2ccc(Cl)cc2)c(-c2cccc(Br)c2)n1` the inhibition was 26.5% (active). `CCCCCCCCN1C(=O)[C@@H](CC(=O)NCCCC)C[C@@]2(C(=O)OC)C1=C[C@H](C(C)(C)C)O[C@@H]2C` showed an inhibition of 3.82%. Work on `CCC(=O)Nc1ccc2c(c1)nc(CCN1CCN(c3ccccn3)CC1)n2C` yielded an inhibition of -11.6%. `COc1ccccc1OCC(=O)OCn1c(SC)nnc(C)c1=O` was tested, and the inhibition was 25.6% (active). For `COC(=O)C1=C(C)N(Cc2cccc(C(F)(F)F)c2)C(=NCc2ccccc2)NC1c1ccc(Cl)cc1` (configuration not stated), the inhibition was -7.39%. `COC(=O)N1Cc2ccnnc2CC1c1ccccc1Br` (configuration not stated) was tested, and the inhibition was 0.38%. `CN1C(=O)C2CC(O)C(SC3CC4C(=O)N(C)C(=O)C4CC3O)CC2C1=O` (configuration not stated) gave an inhibition of -0.39%. Compound `Cc1cccc(OCC(O)CN2CCN(S(=O)(=O)c3ccc(C)cc3C)CC2)c1` (configuration not stated) has an inhibition of 10.2%. `COc1ccc(CNC(=O)C2CCN(C(=O)c3ccco3)CC2)cc1` showed an inhibition of 9.83%. In the case of `CC(C)n1c(=O)[nH]c2cc(C(=O)Nc3ccccc3)ccc21`, the inhibition is reported as 9.47%. With `O=C(NC1CCCCC1)c1ccc(CNc2c(N3CCOCC3)c(=O)c2=O)cc1` the inhibition was 26.4% (active). Work on `C#CCNC(=O)C1=C[C@@H](c2ccccc2)[C@H](CCCO)[C@@H](OCC)O1` yielded an inhibition of 0.84%. For `CC(C)CCSc1ncnc2c1oc1nc3c(cc12)COC(C)(C)C3`, the inhibition was 28.1% (active). In the case of `COC(=O)CSc1ncnc2c1cnn2-c1ccc(C)cc1C`, the inhibition is reported as 8%. `O=C(O)c1ccc(COc2c(F)c(F)cc(F)c2F)o1` gave an inhibition of 5.24%. Compound `CC(C)[C@H]1COCCS(=O)(=O)N1Cc1ccccc1-c1cccc2c1sc1ccccc12` has an inhibition of -9.36%. `COc1cccc(CC(=O)N2CCN(C(=O)C(=O)c3cccc(C(F)(F)F)c3)CC2)c1` was tested, and the inhibition was -7.68%. With `O=c1[nH]c(-c2ccccc2)cn1C1CCN(Cc2ccc(-c3nc4ccc(F)cc4nc3-c3ccccc3)cc2)CC1` the inhibition was 6.41%. Work on `C[C@H](O)[C@@H]1CN2CCc3ccc(-c4ccc5c(c4)OCO5)cc3[C@@H]2C[C@@H]1N(C)C(=O)C1CCCCC1` yielded an inhibition of -7.53%. For `COc1ccccc1C(=O)N1O[C@]23C=C[C@]14C[C@@H](O)CC[C@]4(C)C2CC[C@]1(C)[C@@H]([C@H](C)/C=C/[C@H](C)C(C)C)CC[C@H]13` (some centres not stated), the inhibition was -2.43%. `CC(C)(C)C(c1nc2ccccc2[nH]1)n1c(Cc2csc3ccccc23)nc2ccccc21` (configuration not stated) gave an inhibition of 0.81%. Work on `COC(=O)[C@]12C[C@H](CC(=O)NCc3cccc(C(F)(F)F)c3)C(=O)N(Cc3ccc4c(c3)OCO4)C1=C[C@H](COCc1ccccc1)O[C@@H]2C` yielded an inhibition of 5.08%. In the case of `CC(C)(C)n1nc(C2CC2)c(Br)c1NC(=O)c1ccccc1F`, the inhibition is reported as -8.2%. In the case of `O=C(NCc1ccc(F)cc1)C1CCC(CNc2c(N3CCOCC3)c(=O)c2=O)CC1` (configuration not stated), the inhibition is reported as 2.8%. Compound `O=C(NCc1ccccc1)c1ccc(CNc2c(N3CCCC3)c(=O)c2=O)cc1` has an inhibition of -4.58%. In the case of `CCNS(=O)(=O)c1ccc(NC(=O)Nc2cccc(C(F)(F)F)c2)cc1`, the inhibition is reported as 28.9% (active). In the case of `CCOc1ccccc1C(=O)N1CCC[C@@H]1C(=O)N1CCC[C@H]1C(=O)NCc1ccccc1`, the inhibition is reported as 2.51%. For `COc1ccc(-c2ccc3c(n2)CCCN3S(=O)(=O)c2ccc(C)cc2)cc1`, the inhibition was -4.31%. `Nc1nc2c(ncn2[C@@H]2O[C@H](C(=O)N[C@@H](Cc3ccccc3)C(=O)NCc3ccccc3)[C@@H](O)[C@H]2O)c(=O)[nH]1` showed an inhibition of -1.71%. For `CCc1ccc(C2=CC(=O)CC(C)(C)C2=O)cc1`, the inhibition was 5.54%. In the case of `CC[C@H](NC(=O)[C@H](Cc1ccccc1)NC(=O)[C@H]1O[C@@H](n2cnc3c(=O)[nH]c(N)nc32)[C@H](O)[C@@H]1O)c1ccccc1`, the inhibition is reported as 10%. `COC(=O)C1=C(C)N(Cc2cccc(C(F)(F)F)c2)C(=NCc2ccccc2)NC1c1ccccc1C(F)(F)F` (configuration not stated) was tested, and the inhibition was 18.8%. `Cc1ccc(NC(=O)c2ccc(Oc3ncccn3)cc2)cc1` was tested, and the inhibition was 25.6% (active). Work on `O=C(N[C@H](Cc1ccccc1)C(=O)N1CCCN(Cc2cccs2)CC1)[C@H]1O[C@@H](n2ccc(=O)[nH]c2=O)[C@H](O)[C@@H]1O` yielded an inhibition of 17.7%. With `CCO[C@H]1OC(C(=O)N2CCCCCCC2)=C[C@@H](c2ccc(C(F)(F)F)cc2)[C@@H]1CCCO` the inhibition was 5.85%. `COC(=O)C(C(=O)OC)c1ccccc1NS(=O)(=O)c1cccc2ccccc12` was tested, and the inhibition was -11.2%. `COc1ccc(NC(=S)NCc2cccs2)c(OC)c1` showed an inhibition of 7.24%. For `COc1ccc(Cl)cc1NC(=O)CN1CCN(C(=O)N2CCOCC2)CC1`, the inhibition was 15%. For `O=C(Nc1cccc(-c2nc3ccccc3[nH]2)c1)c1ccc(C(=O)Nc2cccc(-c3nc4ccccc4[nH]3)c2)cc1`, the inhibition was 47.5% (active). Compound `COCc1[nH]nc2c1C(c1ccccc1)N(c1ccccc1)C2=O` (configuration not stated) has an inhibition of 8.17%. In the case of `N#Cc1ccc(OCCCN2CCC(C(O)(c3ccccc3)c3ccccc3)CC2)c(F)c1`, the inhibition is reported as -2.6%.
